# How the values were obtained:
# UACC-903 [1] = test: Cytotoxicity against human UACC-903 cells after 24 hrs by MTS assay; assay type: functional, cell-based; conditions: UACC-903, 24 h
# In short: (§1)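 Cells in DMEM with 10% FBS at 37 °C and 5% CO2 were plated at 5×10^3 per well and grown 24 h. They were then exposed 24 or 72 h to 0.5, 1, 5, 10, 25 and 50 µM, with final DMSO 0.5% and DMSO controls. MTS/PMS was added for 4 h at 37 °C. A492 was read with the medium blank subtracted and expressed as % of control. IC50 was taken from three independent experiments (mean ± S.E.).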
# [2] = Cytotoxicity against human SK-MEL-37 cells after 72 hrs by MTS assay; assay type: functional, cell-based; in short: as §1
# UACC-903 [3] = test: Induction of apoptosis in human UACC-903 cells assessed as early apoptotic cells at 1 uM after 24 hrs using annexin-V-PE/7-AAD double staining by flow cytometry; assay type: functional
# In short: (§2)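 UACC 903 cells were exposed 24 h at 37 °C to 1, 5 or 25 µM, with DMSO as control. Cells were harvested, washed twice in cold PBS and resuspended at 1×10^6 cells/mL in binding buffer. They were stained with 7-AAD plus PE Annexin V for 20 min at room temperature in the dark and run by flow cytometry within 1 h. Gating: double-negative live, 7-AAD+ dead, Annexin V+/7-AAD− early apoptotic. Three separate experiments.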
# UACC-903 [4] = test: Induction of apoptosis in human UACC-903 cells assessed as early apoptotic cells at 25 uM after 24 hrs using annexin-V-PE/7-AAD double staining by flow cytometry; assay type: functional; in short: as §2
# UACC-903 [5] = test: Induction of apoptosis in human UACC-903 cells assessed as non-viable cells at 1 uM after 24 hrs using annexin-V-PE/7-AAD double staining by flow cytometry; assay type: functional; in short: as §2
# Mus musculus [6] = test: Systemic toxicity in athymic Harlan Sprague-Dawley nude mouse xenografted with human UACC-903 cells assessed as reduction in body weight at 8.5 to 10 mg/kg, ip administered thrice a week for 24 days; assay type: organism-based; design: dose 8.5-10 mg/kg, route intraperitoneal; conditions: in vivo, 576 h
# In short: (§3)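 Female athymic nude mice, 4–6 weeks old, received 5×10^6 UACC 903 cells s.c. in DMEM/10% FBS above both rib cages. After six days they were randomized at 5 mice/group, 2 tumors/mouse. Dosing was i.p. Mon/Wed/Fri, with one arm dosed daily; controls got DMSO vehicle. Tumor dimensions (calipers, mm³) and body weight were recorded three times weekly.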
# 1205Lu [7] = test: Cytotoxicity against human 1205 Lu cells assessed as decrease in cell viability after 24 hrs by MTS assay; assay type: functional, cell-based; in short: as §1
# Mus musculus [8] = test: Systemic toxicity in Swiss Webster mouse assessed as mortality at 10 mg/kg, ip administered every day for 28 days; assay type: organism-based; design: dose 10 mg/kg, route intraperitoneal; conditions: in vivo, 672 h
# In short: (§4)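 Swiss Webster mice, n = 4 per group, dosed i.p. once daily for 28 days at 5, 7.5, 10 or 15 mg/kg body weight. Body weight recorded twice per week; deaths noted over the dosing period.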
# A375-S2 [9] = test: Cytotoxicity against human A375-S2 cells assessed as decrease in cell viability after 72 hrs by MTS assay; assay type: functional, cell-based; in short: as §1
# SK-MEL-37 (Homo sapiens) [10] = test: Cytotoxicity against human SK-MEL-37 cells assessed as decrease in cell viability after 72 hrs by MTS assay
# [11] = Cytotoxicity against human A375-S2 cells after 24 hrs by MTS assay; assay type: functional, cell-based; conditions: A375-S2, 24 h; in short: as §1
# UACC-903 [12] = test: Induction of apoptosis in human UACC-903 cells assessed as non-viable cells at 25 uM after 24 hrs using annexin-V-PE/7-AAD double staining by flow cytometry; assay type: functional; in short: as §2
# UACC-903 [13] = test: Antitumor activity against human UACC-903 cells xenografted in athymic Harlan Sprague-Dawley nude mouse assessed as reduction in tumor growth at 8.5 to 10 mg/kg, ip administered thrice per week for 24 days measured after 21 days; assay type: functional; conditions: dose mg/kg 8.5-10; route intraperitoneal; in short: as §3
# A375-S2 [14] = test: Cytotoxicity against human A375-S2 cells assessed as decrease in cell viability after 24 hrs by MTS assay; assay type: functional, cell-based; in short: as §1
# Mus musculus [15] = test: Systemic toxicity in Swiss Webster mouse assessed as mortality at 15 mg/kg, ip administered every day for 28 days; assay type: organism-based; design: dose 15 mg/kg, route intraperitoneal; conditions: in vivo, 672 h; in short: as §4
# UACC-903 [16] = test: Induction of apoptosis in human UACC-903 cells assessed as viable cells at 25 uM after 24 hrs using annexin-V-PE/7-AAD double staining by flow cytometry; assay type: functional; conditions: UACC-903, 24 h, read-out: Activity; in short: as §2
# UACC-903 [17] = test: Induction of apoptosis in human UACC-903 cells assessed as late apoptotic cells at 5 uM after 24 hrs using annexin-V-PE/7-AAD double staining by flow cytometry; assay type: functional; in short: as §2
# [18] = Cytotoxicity against human 1205 Lu cells after 24 hrs by MTS assay; assay type: functional, cell-based; in short: as §1
# UACC-903 [19] = test: Induction of apoptosis in human UACC-903 cells assessed as late apoptotic cells at 1 uM after 24 hrs using annexin-V-PE/7-AAD double staining by flow cytometry; assay type: functional; in short: as §2
# UACC-903 [20] = test: Cytotoxicity against human UACC-903 cells assessed as decrease in cell viability after 24 hrs by MTS assay; assay type: functional, cell-based; in short: as §1
# SK-MEL-37 (Homo sapiens) [21] = test: Cytotoxicity against human SK-MEL-37 cells assessed as decrease in cell viability after 24 hrs by MTS assay
# Mus musculus [22] = test: Systemic toxicity in athymic Harlan Sprague-Dawley nude mouse xenografted with human UACC-903 cells assessed as mortality at 10 mg/kg, ip administered daily for 28 days; assay type: organism-based; design: dose 10 mg/kg, route intraperitoneal; conditions: in vivo, 672 h
# UACC-903 [23] = test: Induction of apoptosis in human UACC-903 cells assessed as non-viable cells at 5 uM after 24 hrs using annexin-V-PE/7-AAD double staining by flow cytometry; assay type: functional; in short: as §2
# UACC-903 [24] = test: Cytotoxicity against human UACC-903 cells assessed as decrease in cell viability after 72 hrs by MTS assay; assay type: functional, cell-based; in short: as §1
# UACC-903 [25] = test: Cytotoxicity against human UACC-903 cells after 72 hrs by MTS assay; assay type: functional, cell-based; conditions: UACC-903, 72 h; in short: as §1
# UACC-903 [26] = test: Induction of apoptosis in human UACC-903 cells assessed as viable cells at 1 uM after 24 hrs using annexin-V-PE/7-AAD double staining by flow cytometry; assay type: functional; conditions: UACC-903, 24 h, read-out: Activity; in short: as §2
# [27] = Cytotoxicity against human SK-MEL-37 cells after 24 hrs by MTS assay; assay type: functional, cell-based; in short: as §1
# [28] = Cytotoxicity against human A375-S2 cells after 72 hrs by MTS assay; assay type: functional, cell-based; conditions: A375-S2, 72 h; in short: as §1
# UACC-903 [29] = test: Induction of apoptosis in human UACC-903 cells assessed as viable cells at 5 uM after 24 hrs using annexin-V-PE/7-AAD double staining by flow cytometry; assay type: functional; conditions: UACC-903, 24 h, read-out: Activity; in short: as §2
# UACC-903 [30] = test: Induction of apoptosis in human UACC-903 cells assessed as late apoptotic cells at 25 uM after 24 hrs using annexin-V-PE/7-AAD double staining by flow cytometry; assay type: functional; in short: as §2
# UACC-903 [31] = test: Induction of apoptosis in human UACC-903 cells assessed as early apoptotic cells at 5 uM after 24 hrs using annexin-V-PE/7-AAD double staining by flow cytometry; assay type: functional; in short: as §2
# UACC-903 [32] = test: Induction of apoptosis in human UACC-903 cells assessed as increase in apoptotic cells after 24 hrs using annexin-V-PE/7-AAD double staining by flow cytometry; assay type: functional, cell-based; in short: as §2
# Mus musculus [33] = test: Systemic toxicity in Swiss Webster mouse assessed as reduction in body weight at 10 mg/kg, ip administered daily for 28 days; design: scale not given: the % may be the effect or the level left; conditions: in vivo, 672 h
# Mus musculus [34] = test: Systemic toxicity in Swiss Webster mouse assessed as weight loss at 10 mg/kg, ip administered every day for 28 days; assay type: organism-based; design: dose 10 mg/kg, route intraperitoneal; conditions: in vivo, 672 h; in short: as §4
# 1205Lu [35] = test: Cytotoxicity against human 1205 Lu cells assessed as decrease in cell viability after 72 hrs by MTS assay; assay type: functional, cell-based; in short: as §1
# [36] = Cytotoxicity against human 1205 Lu cells after 72 hrs by MTS assay; assay type: functional, cell-based; in short: as §1
SMILES,IC50 (UACC-903 [1]),IC50 [2],Activity (UACC-903 [3]),Activity (UACC-903 [4]),Activity (UACC-903 [5]),Activity (Mus musculus [6]),Activity (1205Lu [7]),Activity (Mus musculus [8]),Activity (A375-S2 [9]),Activity (SK-MEL-37 (Homo sapiens) [10]),IC50 [11],Activity (UACC-903 [12]),growth inhibition (GI) (UACC-903 [13]),Activity (A375-S2 [14]),Activity (Mus musculus [15]),viability at 25 µM (UACC-903 [16]),Activity (UACC-903 [17]),IC50 [18],Activity (UACC-903 [19]),Activity (UACC-903 [20]),also measured
O=C1c2cccc3cc([N+](=O)[O-])cc(c23)C(=O)N1CCN=C=S,8.38 µM,1730 nM,17.9%,79.8%,1.39%,Non-toxic,Dose-dependent effect,Non-toxic,Dose-dependent effect,Dose-dependent effect,7.88 µM,0.19%,60%,Dose-dependent effect,Toxic,1.4%,11.9%,5.82 µM,7.83%,Dose-dependent effect,Activity (SK-MEL-37 (Homo sapiens) [21]): Dose-dependent effect; Activity (Mus musculus [22]): Non-toxic; Activity (UACC-903 [23]): 1.23%; Activity (UACC-903 [24]): Dose-dependent effect; IC50 (UACC-903 [25]): 5.5 µM; viability at 1 µM (UACC-903 [26]): 72.9%; IC50 [27]: 2880 nM; IC50 [28]: 2.81 µM; viability at 5 µM (UACC-903 [29]): 64.7%; Activity (UACC-903 [30]): 18.6%; Activity (UACC-903 [31]): 22.2%; Activity (UACC-903 [32]): Dose-dependent effect; Activity (Mus musculus [33]): 10%; Activity (Mus musculus [34]): Non-toxic; Activity (1205Lu [35]): Dose-dependent effect; IC50 [36]: 3.91 µM
O=C1c2cccc3cccc(c23)C(=O)N1CCCCCCN=C=S,9.02 µM,1670 nM,12.9%,71.6%,2.99%,Non-toxic,Dose-dependent effect,Non-toxic,Dose-dependent effect,Dose-dependent effect,5.07 µM,1.15%,50%,Dose-dependent effect,Toxic,18.7%,28.7%,11.5 µM,6.25%,Dose-dependent effect,Activity (SK-MEL-37 (Homo sapiens) [21]): Dose-dependent effect; Activity (UACC-903 [23]): 2.11%; Activity (UACC-903 [24]): Dose-dependent effect; IC50 (UACC-903 [25]): 7.6 µM; viability at 1 µM (UACC-903 [26]): 77.8%; IC50 [27]: 3070 nM; IC50 [28]: 3.54 µM; viability at 5 µM (UACC-903 [29]): 19.6%; Activity (UACC-903 [30]): 8.56%; Activity (UACC-903 [31]): 49.6%; Activity (UACC-903 [32]): Dose-dependent effect; Activity (Mus musculus [34]): Non-toxic; Activity (1205Lu [35]): Dose-dependent effect; IC50 [36]: 5.25 µM

# — ChEMBL document CHEMBL1806370, “Development of novel naphthalimide derivatives and their evaluation as potential melanoma therapeutics” (Eur J Med Chem, 2011)
